{"source": "ChEMBL document CHEMBL3763072", "about": "“Structure activity relationship studies on chemically non-reactive glycine sulfonamide inhibitors of diacylglycerol lipase” (Bioorg Med Chem, 2016)", "key": {"[1]": {"molecular_target": "T1, Diacylglycerol lipase-alpha (Homo sapiens, UniProt Q9Y4D2)", "T1 sequence (Q9Y4D2 whole entry)": "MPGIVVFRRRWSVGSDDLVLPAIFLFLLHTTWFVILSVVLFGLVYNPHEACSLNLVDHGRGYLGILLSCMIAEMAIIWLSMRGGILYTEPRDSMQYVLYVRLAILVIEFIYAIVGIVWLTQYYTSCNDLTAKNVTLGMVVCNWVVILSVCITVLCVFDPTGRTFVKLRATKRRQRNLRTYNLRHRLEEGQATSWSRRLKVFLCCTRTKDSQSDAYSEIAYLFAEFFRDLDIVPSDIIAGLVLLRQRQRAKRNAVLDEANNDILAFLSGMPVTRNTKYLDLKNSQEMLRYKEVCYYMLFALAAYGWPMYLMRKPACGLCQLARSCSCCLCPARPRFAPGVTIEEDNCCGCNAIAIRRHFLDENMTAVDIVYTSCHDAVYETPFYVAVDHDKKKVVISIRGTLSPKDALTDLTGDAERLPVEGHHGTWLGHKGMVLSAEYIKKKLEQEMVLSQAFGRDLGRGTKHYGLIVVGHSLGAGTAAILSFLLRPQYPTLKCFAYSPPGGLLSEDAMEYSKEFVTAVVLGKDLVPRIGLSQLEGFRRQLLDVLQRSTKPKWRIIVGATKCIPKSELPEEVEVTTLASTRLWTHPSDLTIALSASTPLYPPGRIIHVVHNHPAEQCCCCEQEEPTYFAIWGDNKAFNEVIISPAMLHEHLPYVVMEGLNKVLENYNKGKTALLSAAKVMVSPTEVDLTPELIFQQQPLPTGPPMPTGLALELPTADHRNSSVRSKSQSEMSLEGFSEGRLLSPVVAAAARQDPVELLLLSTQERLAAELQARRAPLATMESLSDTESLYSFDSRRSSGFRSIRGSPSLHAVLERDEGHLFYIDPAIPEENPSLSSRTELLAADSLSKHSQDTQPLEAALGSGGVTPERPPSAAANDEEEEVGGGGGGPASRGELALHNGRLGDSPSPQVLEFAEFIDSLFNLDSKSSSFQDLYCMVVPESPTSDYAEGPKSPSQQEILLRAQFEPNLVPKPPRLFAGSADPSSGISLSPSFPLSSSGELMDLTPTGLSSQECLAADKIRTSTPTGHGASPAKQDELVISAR", "test": "Inhibition of full length human C-terminal HA-tagged DAGLalpha expressed in HEK293 cells using DAG as substrate assessed as reduction in intracellular 2-AG level incubated for 20 mins by LC-MS analysis", "assay_type": "cell-based"}, "[2]": {"molecular_target": "T1, Diacylglycerol lipase-alpha", "test": "Inhibition of full length human C-terminal HA-tagged DAGLalpha expressed in HEK293 cell membrane using DAG as substrate incubated for 20 mins by LC-MS analysis", "assay_type": "cell-based", "method_in_brief": "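Cell-free DAGL-α enzyme assay run at pH 6.5. IC50 values are reported, with replicate counts (n) given per value.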"}, "[3]": {"molecular_target": "T2, Monoglyceride lipase (Homo sapiens) (UniProt Q99685)", "T2 sequence (whole entry)": "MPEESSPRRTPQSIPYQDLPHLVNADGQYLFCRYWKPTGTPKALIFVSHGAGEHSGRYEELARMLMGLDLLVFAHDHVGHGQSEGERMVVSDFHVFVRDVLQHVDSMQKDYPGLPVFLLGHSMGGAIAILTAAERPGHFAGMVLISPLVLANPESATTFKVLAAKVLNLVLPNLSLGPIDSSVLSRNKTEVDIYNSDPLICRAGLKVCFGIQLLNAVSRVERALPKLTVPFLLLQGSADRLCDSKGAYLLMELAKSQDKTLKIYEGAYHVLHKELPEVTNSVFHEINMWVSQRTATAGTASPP", "test": "Inhibition of MAGL (unknown origin) at 30 uM"}, "[4]": {"test_system": "Mus musculus", "test": "In vivo inhibition of DAGLalpha in ip dosed mouse assessed as reduction in 2-AG level in liver", "assay_type": "functional, organism-based"}, "[5]": {"molecular_target": "T3, Diacylglycerol lipase-beta (Homo sapiens, UniProt Q8NCG7)", "T3 sequence (Q8NCG7 whole entry)": "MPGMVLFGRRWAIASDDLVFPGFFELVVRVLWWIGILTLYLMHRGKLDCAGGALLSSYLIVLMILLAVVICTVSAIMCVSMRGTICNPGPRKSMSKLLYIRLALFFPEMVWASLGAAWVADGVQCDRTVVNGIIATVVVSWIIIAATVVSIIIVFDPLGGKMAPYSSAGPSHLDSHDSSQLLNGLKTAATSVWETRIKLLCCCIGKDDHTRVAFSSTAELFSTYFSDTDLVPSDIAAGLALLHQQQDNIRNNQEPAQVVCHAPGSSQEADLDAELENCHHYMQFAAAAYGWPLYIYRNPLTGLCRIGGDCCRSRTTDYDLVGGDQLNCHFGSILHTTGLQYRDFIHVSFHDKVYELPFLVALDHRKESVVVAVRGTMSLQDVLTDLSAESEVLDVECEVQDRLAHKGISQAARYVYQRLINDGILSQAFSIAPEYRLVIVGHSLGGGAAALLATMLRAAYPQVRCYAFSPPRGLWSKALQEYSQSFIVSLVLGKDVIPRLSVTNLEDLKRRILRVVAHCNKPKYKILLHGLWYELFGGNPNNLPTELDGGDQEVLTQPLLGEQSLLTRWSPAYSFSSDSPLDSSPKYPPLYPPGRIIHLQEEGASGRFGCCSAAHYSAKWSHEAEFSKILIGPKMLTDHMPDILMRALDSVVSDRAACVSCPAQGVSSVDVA", "test": "Inhibition of DAGLbeta (unknown origin)"}, "[6]": {"test": "Metabolic stability in human liver microsomes assessed as residual compound at 3 uM preincubated for 2 mins followed by NADPH addition measured after 10 mins by LC-MS analysis", "assay_type": "ADME", "conditions": "read-out: Stability"}, "[7]": {"test": "Metabolic stability in rat liver microsomes assessed as residual compound at 3 uM preincubated for 2 mins followed by NADPH addition measured after 10 mins by LC-MS analysis", "assay_type": "ADME", "conditions": "read-out: Stability"}, "[8]": {"test": "Metabolic stability in mouse liver microsomes assessed as residual compound at 3 uM preincubated for 2 mins followed by NADPH addition measured after 10 mins by LC-MS analysis", "assay_type": "ADME", "conditions": "read-out: Stability"}, "[9]": {"molecular_target": "T4, Pancreatic triacylglycerol lipase (Sus scrofa) (UniProt P00591)", "T4 sequence (whole entry)": "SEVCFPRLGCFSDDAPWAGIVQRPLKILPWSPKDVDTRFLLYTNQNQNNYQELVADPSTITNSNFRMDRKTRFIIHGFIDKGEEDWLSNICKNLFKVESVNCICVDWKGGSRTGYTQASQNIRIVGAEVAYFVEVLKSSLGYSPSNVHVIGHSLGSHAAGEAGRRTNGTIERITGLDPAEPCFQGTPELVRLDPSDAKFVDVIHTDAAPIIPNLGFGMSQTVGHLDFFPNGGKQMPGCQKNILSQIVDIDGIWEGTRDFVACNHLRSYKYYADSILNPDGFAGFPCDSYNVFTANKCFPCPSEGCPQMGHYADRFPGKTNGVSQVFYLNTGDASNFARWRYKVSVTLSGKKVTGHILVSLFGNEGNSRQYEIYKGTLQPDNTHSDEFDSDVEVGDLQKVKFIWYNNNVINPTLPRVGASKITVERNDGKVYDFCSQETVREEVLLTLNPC", "test": "Inhibition of porcine pancreatic lipase at 30 uM"}, "[10]": {"molecular_target": "T5, Diacylglycerol lipase-alpha (Homo sapiens) (UniProt Q9Y4D2)", "T5 sequence (whole entry)": "T1 sequence (Q9Y4D2 whole entry)", "test": "Ratio of IC50 for full length human C-terminal HA-tagged DAGLalpha expressed in HEK293 cells assessed as reduction in intracellular 2-AG level to IC50 for full length human C-terminal HA-tagged DAGLalpha expressed in HEK293 cell membrane", "assay_type": "cell-based"}, "[11]": {"test_system": "HEK293", "test": "Selectivity ratio of IC50 for full length human C-terminal HA-tagged DAGLalpha expressed in HEK293 cell membrane to IC50 for DAGLbeta (unknown origin)", "assay_type": "cell-based"}}, "note": "Calls of active or inactive are those of the source. The rule behind the calls is not given here.", "data": [{"molecule": "O=C(O)CN(c1cccc(-c2cccc(Cl)c2Cl)c1)S(=O)(=O)c1ccc(OC(F)F)cc1", "values": [{"measurement": "IC50", "setting": "[1]", "result": 14.3, "unit": "nM"}, {"measurement": "IC50", "setting": "[2]", "result": 2.4, "unit": "nM"}, {"measurement": "inhibition", "setting": "[3]", "result": "inactive"}, {"measurement": "inhibition", "setting": "[4]", "result": "Active"}, {"measurement": "IC50", "setting": "[5]", "result": 40, "unit": "nM"}]}, {"molecule": "O=C(O)CN(C1(c2cccc(-c3cc(Cl)cc(Cl)c3)c2)CCC1)S(=O)(=O)c1ccccc1Cl", "values": [{"measurement": "IC50", "setting": "[2]", "result": 510, "unit": "nM"}]}, {"molecule": "O=C(O)CN(C1(c2cccc(-c3ccc(Cl)cc3Cl)c2)CCC1)S(=O)(=O)c1ccc(Cl)c(Cl)c1", "values": [{"measurement": "inhibition", "setting": "[3]", "result": "inactive"}]}, {"molecule": "O=C(O)CN(C1(c2ccc(-c3ccccc3OC(F)(F)F)cc2)CCC1)S(=O)(=O)c1ccc(OC(F)F)cc1", "values": [{"measurement": "inhibition", "setting": "[3]", "result": "inactive"}, {"measurement": "remaining at 10 min, 3 µM", "setting": "[6]", "result": 78, "unit": "%"}, {"measurement": "remaining at 10 min, 3 µM", "setting": "[7]", "result": 100, "unit": "%"}, {"measurement": "remaining at 10 min, 3 µM", "setting": "[8]", "result": 100, "unit": "%"}]}, {"molecule": "O=C(O)CN(C1(c2ccc(-c3ccc(Cl)cc3Cl)cc2)CCC1)S(=O)(=O)c1ccc(OC(F)F)cc1", "values": [{"measurement": "inhibition", "setting": "[9]", "result": "inactive"}, {"measurement": "IC50", "setting": "[1]", "result": 88, "unit": "nM"}, {"measurement": "IC50", "setting": "[2]", "result": 6, "unit": "nM"}, {"measurement": "inhibition", "setting": "[3]", "result": "inactive"}, {"measurement": "Ratio IC50", "setting": "[10]", "result": 15}, {"measurement": "IC50", "setting": "[5]", "result": 146, "unit": "nM"}, {"measurement": "Ratio IC50", "setting": "[11]", "result": 24}]}, {"molecule": "C[C@@H](c1ccc(-c2ccc(Cl)cc2Cl)cc1)N(CC(=O)O)S(=O)(=O)c1ccc(OC(F)F)cc1", "values": [{"measurement": "IC50", "setting": "[2]", "result": 18, "unit": "nM"}]}]}
